Experiments:
[1] = test system: Human immunodeficiency virus 1; test: Effective concentration of compound to inhibit human immunodeficiency virus HIV-1 wild type strain IIIB multiplication in CEM wild type cells; assay type: functional, organism-based; settings: Human immunodeficiency virus 1, CCRF-CEM
Outline: (§1)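 HIV-1 strains HTLV-IIIB (wild type) and N119 (RT Y181C) were grown in H9 cells in RPMI 1640 with 10% heat-inactivated FCS. CEM wt or CEM TK- cells were infected at 0.005 MOI with compound dilutions for 6 days, alongside infected and uninfected controls. HIV expression was read by HIV-1 antigen ELISA. IC50 was interpolated from % inhibition versus concentration plots.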

[2] = test system: Human immunodeficiency virus 1; test: Effective concentration of compound to inhibit human immunodeficiency virus HIV-1 wild type strain IIIB multiplication in MT-4 infected cells; assay type: functional, organism-based
Outline: (§2)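 MT-4 cells were infected at 0.005 MOI and cultured 6 days in growth medium (RPMI 1640, 10% heat-inactivated FCS, antibiotics) with the compound dilutions. Infected and uninfected cultures without compound ran in parallel. HIV expression was quantified indirectly by MTT assay. EC50 was interpolated from plots of percent inhibition versus concentration.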

[3] = test system: MT4; test: Cytotoxic concentration required to reduce the viability of normal uninfected MT-4 cells; assay type: functional; settings: Homo sapiens
Outline: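 Uninfected MT-4 cultures were grown with the same compound dilutions as the antiviral assay, run in parallel. A 30% inhibition of cell growth relative to control cultures counted as significant. CC50 was interpolated from plots of percent inhibition versus compound concentration.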

[4] = test system: Human immunodeficiency virus 2; test: Effective concentration of compound to inhibit human immunodeficiency virus HIV-2 multiplication in CEM wild type cells; assay type: functional, organism-based; settings: Human immunodeficiency virus 2, CCRF-CEM
Outline: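 CEM wild-type cells were infected at 0.005 MOI and held 6 days in growth medium containing the compound dilutions, alongside untreated infected and uninfected controls. HIV-1 or HIV-2 antigen was detected by ELISA. EC50 was interpolated from plots of percent inhibition versus concentration.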

[5] = test system: Human immunodeficiency virus 2; test: Effective concentration of compound to inhibit human immunodeficiency virus HIV-2 multiplication in MT-4 infected cells; assay type: functional, organism-based; outline: as §2
[6] = test system: Human immunodeficiency virus 1; test: Effective concentration of compound to inhibit human immunodeficiency virus HIV-1 strain N119 multiplication in CEM wild type cells; assay type: functional, organism-based; settings: Human immunodeficiency virus 1, CCRF-CEM; outline: as §1
[7] = test system: Human immunodeficiency virus 1; test: Effective concentration of compound to inhibit human immunodeficiency virus HIV-1 strain N119 multiplication in MT-4 infected cells; assay type: functional, organism-based; outline: as §2
[8] = test system: Human immunodeficiency virus 2; test: Effective concentration of compound to inhibit human immunodeficiency virus HIV-2 multiplication in thymidine-kinase-deficient CEM cells; assay type: functional, organism-based; settings: Human immunodeficiency virus 2, CCRF-CEM
Outline: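 Thymidine-kinase-deficient CEM cells were infected with HIV-2 at 0.005 MOI and incubated 6 days with compound dilutions, alongside infected and uninfected controls without compound. Virus expression was quantified by HIV-2 antigen ELISA. ED50 was interpolated from percent inhibition versus concentration plots; three independent tests.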

[9] = test system: Human immunodeficiency virus 1; test: Effective concentration of compound to inhibit human immunodeficiency virus HIV-1 strain N119 multiplication in thymidine-kinase-deficient CEM cells; assay type: functional, organism-based; settings: Human immunodeficiency virus 1, CCRF-CEM; outline: as §1
[10] = test system: CCRF-CEM; test: Cytotoxic concentration was measured in CEM wild-type/thymidine-kinase-deficient CEM Cells; assay type: functional; settings: Homo sapiens
Outline: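 Uninfected CEM wild-type and CEM TK- cultures were exposed to the compound dilutions in parallel with the antiviral tests. Cell growth inhibition of 30% versus control cultures was considered significant. CC50 was interpolated from plots of percent inhibition against concentration.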

[11] = test system: Human immunodeficiency virus 1; test: Effective concentration of compound to inhibit human immunodeficiency virus HIV-1 wild type strain IIIB multiplication in thymidine-kinase-deficient CEM cells; assay type: functional, organism-based; settings: Human immunodeficiency virus 1, CCRF-CEM; outline: as §1
[12] = test system: Human immunodeficiency virus 2; test: Effective dose was measured against human immunodeficiency virus type 2 in thymidine-kinase-deficient CEM Cells; experiment 1; assay type: functional; settings: Human immunodeficiency virus 2, CCRF-CEM; read-out: ED50 (the source's name)
Outline: (§3)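 HIV-2 strain SBL 6669 in CEM TK- cells, infected at 0.005 MOI and kept with compound dilutions for 6 days, with infected and uninfected controls. Readout was HIV-2 antigen ELISA. The 50% effective value was interpolated from % inhibition versus concentration plots. Each line is one of three independent tests.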

[13] = test system: Human immunodeficiency virus 2; test: Effective dose was measured against human immunodeficiency virus type 2 in thymidine-kinase-deficient CEM Cells; experiment 2; assay type: functional; settings: Human immunodeficiency virus 2, CCRF-CEM; read-out: ED50 (the source's name); outline: as §3
[14] = test system: Human immunodeficiency virus 2; test: Effective dose was measured against human immunodeficiency virus type 2 in thymidine-kinase-deficient CEM Cells; experiment 3; assay type: functional; settings: Human immunodeficiency virus 2, CCRF-CEM; read-out: ED50 (the source's name); outline: as §3

| Compound | EC50 [1] [nM] | EC50 [2] [nM] | CC50 [3] [nM] | EC50 [4] [nM] | EC50 [5] [nM] | EC50 [6] [nM] | EC50 [7] [nM] | EC50 [8] [nM] | EC50 [9] [nM] | CC50 [10] [nM] | EC50 [11] [nM] | EC50 [12] [nM] | EC50 [13] [nM] | EC50 [14] [nM] |
| --- | --- | --- | --- | --- | --- | --- | --- | --- | --- | --- | --- | --- | --- | --- |
| CCc1c(Cc2cc(C)cc(C)c2)n(COC/C=C/c2ccc(O)cc2)c(=O)[nH]c1=O | 2 | 20 | 35000 | > 10000 | > 10000 | 400 | 2400 | > 10000 | 200 | 32000 | 6 |  |  |  |
| CCc1c(Cc2cc(C)cc(C)c2)n(COC/C=C/c2ccc(O[P@](=O)(OCCSC(=O)C(C)(C)C)OC[C@@H]3C=C[C@H](n4cc(C)c(=O)[nH]c4=O)O3)cc2)c(=O)[nH]c1=O | 10 | 40 | 35000 | 100 |  | 300 | 3300 | 4000 | 200 | 32000 | 5 | 3000 | 4000 | 5000 |
| CCc1c(Cc2cc(C)cc(C)c2)n(COC/C=C/c2ccc(OC(=O)c3ccccc3)cc2)c(=O)[nH]c1=O |  | 5 | 35000 |  |  |  | 1000 |  |  |  |  |  |  |  |
| CCOCn1c(Cc2ccccc2)c(C(C)C)c(=O)n(C(=O)c2ccc(OP(=O)(OCCSC(=O)C(C)(C)C)OCC3C=CC(n4cc(C)c(=O)[nH]c4=O)O3)cc2)c1=O (centres undefined) | 30 | 30 | 35000 | 20 |  | 30 | 2700 | 3000 | 300 | 32000 | 6 | 3000 | 3000 | 4000 |
| CCc1c(Cc2cc(C)cc(C)c2)n(COCc2ccc(OCc3ccccc3)cc2)c(=O)[nH]c1=O |  | 30 | 12000 |  |  |  | 300 |  |  |  |  |  |  |  |
| CCc1c(Cc2cc(C)cc(C)c2)n(COCc2ccc(O[P@](=O)(OCCSC(=O)C(C)(C)C)OC[C@@H]3C=C[C@H](n4cc(C)c(=O)[nH]c4=O)O3)cc2)c(=O)[nH]c1=O |  | 3 | 35000 | 100 | 4000 |  | 400 | 2000 |  | 32000 |  | 3000 | 2000 | 2000 |
| Cc1cn([C@H]2C=C[C@@H](CO)O2)c(=O)[nH]c1=O [STAVUDINE] | 300 | 500 | > 100000 | 100 | 500 | 800 | 1800 | > 10000 | > 10000 | > 100000 | > 10000 |  |  |  |
| CCOCn1c(Cc2ccccc2)c(C(C)C)c(=O)[nH]c1=O [EMIVIRINE] | 30 |  | > 100000 | > 10000 | > 10000 | > 100000 | 79000 | > 10000 | > 10000 | > 100000 | > 10000 |  |  |  |
